This is an account of results in ChEMBL document CHEMBL4339255, “Dimeric Pyranonaphthoquinone Glycosides with Anti-HIV and Cytotoxic Activities from a Soil-Derived Streptomyces” (J Nat Prod, 2019).

Data set [1] relates to HL-60. Kind of data set: Cytotoxicity in human HL60 cells assessed as reduction in cell viability incubated for 72 hrs by MTS assay. As to conditions: HL-60, 72 h. The data set is classed as functional, cell-based. A digest of the protocol: (§1)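 Cells plated at 5 × 10^3 per well, left 24 h, then given a range of sample concentrations from DMSO solutions, in triplicate; DMSO-only negative controls, paclitaxel and cisplatin positive controls. After 72 h exposure, MTS added for 2 h at 37 °C, absorbance read at 492 nm, IC50 by the Reed and Muench method.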

The subject of data set [2] is MCF7. Kind of data set: Cytotoxicity in human MCF7 cells assessed as reduction in cell viability incubated for 72 hrs by MTS assay. The data set is classed as functional, cell-based. Particulars: MCF7, 72 h. In outline: as §1
(Tetrazolium dyes change colour on reduction, which living cells bring about.)

A short description of data set [3]: Therapeutic index, ratio of CC50 for toxicity in C8166 cells to EC50 for antiviral activity against HIV1 3B infected in human C8166 cells. The data set is classed as cell-based. Particulars: read-out: Ratio CC50/EC50.
For data set [4], the system named is Human immunodeficiency virus 1. Kind of data set: Antiviral activity against HIV1 3B infected in human C8166 cells assessed as inhibition of syncytial cell formation incubated for 72 hrs. The data set is classed as functional, organism-based. As to conditions: Human immunodeficiency virus 1, 3B, C8166, 72 h.
A short description of data set [5]: Toxicity in human C8166 cells assessed as reduction in cell viability incubated for 72 hrs by MTT assay. The data set is classed as cell-based.

The IC50 is the midpoint of a concentration-inhibition curve. The EC50 is the concentration giving half of the maximal effect. Broadly, the CC50 is the concentration at which the toxic effect on the cells reaches its halfway point.

Bounds are passed on as bounds.

As to `COC(=O)C[C@H]1C[C@@]2(S[C@@]34C[C@H](CC(=O)O[C@H]5O[C@@H](C(=O)OC)[C@H](O)[C@@H](O)[C@@H]5O)O[C@@H](C)[C@@]3(O)C(=O)c3c(O)cccc3C4=O)C(=O)c3cccc(O)c3C(=O)[C@]2(O)[C@H](C)O1`, the IC50 stood at 16.1 µM in data set [1] and 3.4 µM in data set [2].

Consider `COC(=O)C[C@H]1C[C@@]2(S[C@@]34C[C@H](CC(=O)OC)O[C@@H](C)[C@@]3(O)C(=O)c3c(O[C@H]5O[C@@H](C(=O)O)[C@H](O)[C@@H](O)[C@@H]5O)cccc3C4=O)C(=O)c3cccc(O)c3C(=O)[C@]2(O)[C@H](C)O1`, for which the selectivity ratio in data set [3] is > 2.2. The EC50 in data set [4] came to 44.7 µM. The CC50 at 72 h in data set [5] was > 100 µM.

For the compound `COC(=O)C[C@H]1C[C@@]2(S[C@@]34C[C@H](CC(=O)O[C@H]5O[C@@H](C(=O)O)[C@H](O)[C@@H](O)[C@@H]5O)O[C@@H](C)[C@@]3(O)C(=O)c3c(O)cccc3C4=O)C(=O)c3cccc(O)c3C(=O)[C@]2(O)[C@H](C)O1`, the selectivity ratio in data set [3] was 5.4. Besides, the EC50 in data set [4] is 9.6 µM. For the same compound, in data set [5], the CC50 at 72 h came out at 52 µM.

As for `COC(=O)C[C@H]1C[C@@]2(S[C@@]34C[C@H](CCO[C@H]5O[C@@H](C(=O)OC)[C@H](O)[C@@H](O)[C@@H]5O)O[C@@H](C)[C@@]3(O)C(=O)c3c(O)cccc3C4=O)C(=O)c3cccc(O)c3C(=O)[C@]2(O)[C@H](C)O1`, in data set [3], the selectivity ratio came out at 4.2. Besides, the IC50 in data set [1] was 14.9 µM; in data set [2], 3.4 µM. The EC50 in data set [4] was 8.6 µM. The CC50 at 72 h in data set [5] was 36.4 µM.

Turning to `COC(=O)C[C@H]1C[C@@]2(S[C@@]34C[C@H](CC(=O)O[C@H]5OC(C(=O)O)=C[C@@H](O)[C@@H]5O)O[C@@H](C)[C@@]3(O)C(=O)c3c(O)cccc3C4=O)C(=O)c3cccc(O)c3C(=O)[C@]2(O)[C@H](C)O1`, the selectivity ratio in data set [3] was 22.5. The IC50 in data set [1] stood at 9.9 µM; in data set [2], 1.4 µM. The EC50 in data set [4] is 2.8 µM. Also, the CC50 at 72 h in data set [5] was found to be 63.7 µM.

For the compound `COC(=O)C[C@H]1C[C@@]2(S[C@@]34C[C@H](CCO[C@H]5O[C@@H](C(=O)O)[C@H](O)[C@@H](O)[C@@H]5O)O[C@@H](C)[C@@]3(O)C(=O)c3c(O)cccc3C4=O)C(=O)c3cccc(O)c3C(=O)[C@]2(O)[C@H](C)O1`, the selectivity ratio in data set [3] is 5.9. Moreover, the EC50 in data set [4] came out at 9.6 µM. For the same compound, the CC50 at 72 h in data set [5] is 56.4 µM.

On to `Nc1ccn([C@@H]2CS[C@H](CO)O2)c(=O)n1` [LAMIVUDINE], for which the selectivity ratio in data set [3] was > 2910. The EC50 in data set [4] worked out at 0.3 µM. For the same compound, the CC50 at 72 h in data set [5] was > 1000 µM.

Turning to `CC(=O)O[C@H]1C(=O)[C@@]2(C)[C@H]([C@H](OC(=O)c3ccccc3)[C@]3(O)C[C@H](OC(=O)[C@H](O)[C@@H](NC(=O)c4ccccc4)c4ccccc4)C(C)=C1C3(C)C)[C@]1(OC(C)=O)CO[C@@H]1C[C@@H]2O` [PACLITAXEL], the IC50 in data set [1] and in data set [2] was < 0.008 µM throughout.
